Published values collected from several papers.
Protocols differ between the studies behind these lines.
Sample: plasma
Route: oral

Structure (SMILES)	species	dose	setting	Cmax
Cn1cc(-c2ccc(S(=O)(=O)[C@@H]3C[C@@H](C(=O)NC4(C#N)CC4)N(C(=O)C4(C(F)(F)F)CC4)C3)c(C(F)(F)F)c2)cn1	human	100 mg	single dose, fasted, healthy volunteers	516 ng/mL
CO[C@H]1CC[C@H](N2C(=O)CNc3ncc(-c4ccc(C(C)(C)O)nc4)nc32)CC1	human	15 mg	patients	97.4 ng/mL
COCCOc1cnc2ccn([C@H](C)c3nnc4c(F)cc(-c5cnn(C)c5)cn34)c(=O)c2c1	human	300 mg	multiple doses, once daily, patients	4140 ng/mL
CCc1nc2c(C)cc(N3CCN(CC(=O)N4CC(O)C4)CC3)cn2c1N(C)c1nc(-c2ccc(F)cc2)c(C#N)s1	human	150 mg	single dose, fed, healthy volunteers	1400 ng/mL
CC(C)n1cc(C#N)c2cc(-n3cc(C(=O)O)cn3)ccc21	human	200 mg	single dose, fed	5400 ng/mL
COc1ccc([C@@H]2CN(C(=O)[C@@H](O)CO)C[C@@]2(C)[C@@H](C)O)cc1OC1CN(c2ccc(C)cn2)C1	human	1.5 mg	single dose, healthy volunteers	76.5 ng/mL
CCn1c(=O)c(-c2cc(NC(=O)Nc3ccccc3)c(F)cc2Br)cc2cnc(NC)cc21	human	150 mg	single dose, patients	502 ng/mL
COc1cc(C(=O)NC2CCN(C)CC2)c(F)cc1Nc1ncc(C(F)(F)F)c(Oc2cccc3c2C(=O)N(C)C3)n1	human	25 mg	multiple doses, once daily, steady state, patients	405 nM
CC(C)(O)c1ccccc1-c1ccc2[nH]c(/C=C/c3ccc(C(F)(F)F)cc3)nc2c1	male human	2 mg	single dose, fasted, healthy volunteers	7.66 ng/mL
